# Measurements as given in article PMC2692831 (Chemistry & biology, 2009).
# Assays:
# [1] = tested on: brain and liver proteomes; assay: CC-ABPP of in vivo protein targets of alkyne analogues; conditions: 10 mg/kg, i.p., 2 hr, FAAH(+/+) and (-/-) mice
# Outline: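 Alkyne-tagged test compound given i.p. at 10 mg/kg to FAAH(+/+) and FAAH(-/-) mice; vehicle-treated mice of both genotypes served as controls. After 2 hr, mice were sacrificed and brain and liver proteomes collected. Proteomes were conjugated to a rhodamine-azide tag under click-chemistry conditions and resolved by gel with in-gel fluorescence scanning. FAAH was assigned as the 60 kDa band missing in FAAH(-/-) mice.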
# [2] = tested on: brain and liver levels of AEA, PEA, OEA, 2-AG; assay: Tissue levels of FAAH substrates; type: in vivo, mice
# FAAH [3] = target: T1, FAAH (Homo sapiens, UniProt O00519); assay: Inhibitor potency; type: biochemical; conditions: read-out: kinact/Ki hFAAH
# T1 sequence (O00519 1-579): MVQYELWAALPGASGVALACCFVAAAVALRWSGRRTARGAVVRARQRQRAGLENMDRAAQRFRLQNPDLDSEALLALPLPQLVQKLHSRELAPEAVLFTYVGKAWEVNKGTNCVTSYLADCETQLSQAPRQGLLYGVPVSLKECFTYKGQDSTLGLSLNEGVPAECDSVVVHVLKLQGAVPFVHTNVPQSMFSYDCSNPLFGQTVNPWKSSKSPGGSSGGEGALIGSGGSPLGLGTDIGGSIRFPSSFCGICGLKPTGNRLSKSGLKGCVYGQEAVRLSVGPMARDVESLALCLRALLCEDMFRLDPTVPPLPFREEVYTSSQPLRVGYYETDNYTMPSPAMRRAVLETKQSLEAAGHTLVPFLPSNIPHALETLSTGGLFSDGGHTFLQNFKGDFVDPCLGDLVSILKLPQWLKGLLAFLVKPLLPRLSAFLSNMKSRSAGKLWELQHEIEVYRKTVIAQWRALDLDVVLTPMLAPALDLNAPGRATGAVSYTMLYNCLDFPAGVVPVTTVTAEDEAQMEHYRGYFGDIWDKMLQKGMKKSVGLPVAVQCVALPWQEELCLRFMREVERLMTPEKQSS
# Outline: (§1)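 Purified recombinant FAAH (human, rat, or humanized rat h/rFAAH) in an enzyme-coupled assay with oleamide as substrate. FAAH hydrolysis releases ammonia, which is coupled to stoichiometric NAD+ formation, read continuously. NAD+ production is linear over 40 min without inhibitor. Test compound is added from a DMSO stock. kinact and Ki are derived from progress curves and saturation plots fitted to a covalent inactivation model.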
# rFAAH = target: T2, rFAAH (Rattus norvegicus, UniProt P97612); assay: Inhibitor potency; type: biochemical; conditions: read-out: kinact/Ki rFAAH
# T2 sequence (P97612 1-579): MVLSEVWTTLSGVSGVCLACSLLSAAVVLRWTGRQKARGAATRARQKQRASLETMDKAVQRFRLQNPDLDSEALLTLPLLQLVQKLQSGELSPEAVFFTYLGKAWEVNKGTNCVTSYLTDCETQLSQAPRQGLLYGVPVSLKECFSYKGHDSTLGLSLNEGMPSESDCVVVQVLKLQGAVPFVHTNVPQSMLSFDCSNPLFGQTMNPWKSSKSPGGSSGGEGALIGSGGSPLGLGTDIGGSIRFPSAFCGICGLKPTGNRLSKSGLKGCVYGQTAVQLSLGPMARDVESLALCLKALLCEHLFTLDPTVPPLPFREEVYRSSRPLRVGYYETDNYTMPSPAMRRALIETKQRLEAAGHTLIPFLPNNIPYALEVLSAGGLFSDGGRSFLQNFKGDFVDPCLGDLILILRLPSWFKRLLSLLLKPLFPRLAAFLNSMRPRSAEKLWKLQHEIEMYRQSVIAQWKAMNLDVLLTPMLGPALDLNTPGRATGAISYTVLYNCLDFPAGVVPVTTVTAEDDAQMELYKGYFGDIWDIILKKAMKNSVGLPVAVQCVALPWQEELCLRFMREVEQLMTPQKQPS
# Outline: as §1
# FAAH in the brain = target: T3, FAAH in the brain (Mus musculus, UniProt O08914); assay: Competitive ABPP with FP-rhodamine, brain of treated mice; type: in vivo; conditions: for inactivation of FAAH in the brain: time course 1 to 24 hrs
# T3 sequence (O08914 1-579): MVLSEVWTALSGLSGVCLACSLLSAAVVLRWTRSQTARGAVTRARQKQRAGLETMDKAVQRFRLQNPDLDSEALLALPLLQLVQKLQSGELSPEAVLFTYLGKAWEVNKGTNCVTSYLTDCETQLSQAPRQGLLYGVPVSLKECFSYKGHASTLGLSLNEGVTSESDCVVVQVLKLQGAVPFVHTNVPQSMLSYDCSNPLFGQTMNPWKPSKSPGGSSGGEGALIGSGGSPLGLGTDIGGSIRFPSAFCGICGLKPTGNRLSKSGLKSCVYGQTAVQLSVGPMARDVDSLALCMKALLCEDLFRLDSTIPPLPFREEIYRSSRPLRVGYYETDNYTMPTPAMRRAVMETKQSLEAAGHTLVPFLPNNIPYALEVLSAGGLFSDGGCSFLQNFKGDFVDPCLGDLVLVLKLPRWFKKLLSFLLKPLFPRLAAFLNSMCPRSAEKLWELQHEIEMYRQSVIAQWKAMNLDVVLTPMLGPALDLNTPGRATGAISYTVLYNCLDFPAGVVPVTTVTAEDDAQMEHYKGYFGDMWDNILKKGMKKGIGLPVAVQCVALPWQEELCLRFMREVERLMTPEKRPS
# human FAAH-2 = target: T4, human FAAH-2 (Homo sapiens, UniProt Q6GMR7); assay: Inhibition of FAAH-2; type: biochemical
# T4 sequence (Q6GMR7 1-532): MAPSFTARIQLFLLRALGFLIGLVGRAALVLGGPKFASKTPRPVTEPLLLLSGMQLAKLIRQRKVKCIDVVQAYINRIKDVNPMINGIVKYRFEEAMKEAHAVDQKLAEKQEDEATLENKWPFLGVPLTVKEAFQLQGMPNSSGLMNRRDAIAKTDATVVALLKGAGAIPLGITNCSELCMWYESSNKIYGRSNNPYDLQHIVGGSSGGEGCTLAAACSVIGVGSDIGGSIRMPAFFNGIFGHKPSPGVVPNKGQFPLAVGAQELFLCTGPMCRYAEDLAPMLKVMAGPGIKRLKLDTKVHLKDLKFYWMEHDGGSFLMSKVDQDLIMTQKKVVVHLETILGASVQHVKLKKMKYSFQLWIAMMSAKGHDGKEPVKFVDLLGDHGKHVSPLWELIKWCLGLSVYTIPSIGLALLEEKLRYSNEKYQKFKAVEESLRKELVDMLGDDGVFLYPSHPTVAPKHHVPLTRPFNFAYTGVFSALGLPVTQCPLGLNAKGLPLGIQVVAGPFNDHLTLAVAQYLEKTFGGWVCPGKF
# FAAH [4] = target: T1, FAAH; assay: FAAH inhibition kinetics, enzyme-coupled assay with oleamide as substrate; type: biochemical
# [5] = target: T5, h/rFAAH ('humanized' rat-FAAH) (Rattus norvegicus, UniProt P97612, A377T/F194Y/I491V/L192F/S435N/V495M); assay: Inhibitor potency; type: biochemical; conditions: read-out: kinact/Ki h/rFAAH
# T5 sequence (P97612 30-579 L192F/F194Y/A377T/S435N/I491V/V495M limits assumed): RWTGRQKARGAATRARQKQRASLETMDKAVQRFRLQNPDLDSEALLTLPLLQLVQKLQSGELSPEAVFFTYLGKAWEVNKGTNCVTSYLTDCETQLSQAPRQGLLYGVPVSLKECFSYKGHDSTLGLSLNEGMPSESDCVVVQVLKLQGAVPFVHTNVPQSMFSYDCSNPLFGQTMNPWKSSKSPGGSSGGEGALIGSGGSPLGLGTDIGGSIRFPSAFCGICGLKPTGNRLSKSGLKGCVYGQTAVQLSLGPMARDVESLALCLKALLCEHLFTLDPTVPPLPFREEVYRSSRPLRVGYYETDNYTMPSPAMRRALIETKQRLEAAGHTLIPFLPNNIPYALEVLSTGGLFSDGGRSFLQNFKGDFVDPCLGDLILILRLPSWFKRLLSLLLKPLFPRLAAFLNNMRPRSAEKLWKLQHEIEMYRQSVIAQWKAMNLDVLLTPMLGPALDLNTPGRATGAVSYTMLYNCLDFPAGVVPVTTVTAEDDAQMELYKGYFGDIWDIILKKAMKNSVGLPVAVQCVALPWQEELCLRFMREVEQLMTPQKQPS
# Outline: as §1
# [6] = tested on: CFA model of inflammatory pain; assay: CFA model of inflammatory pain, mechanical allodynia; type: in vivo, rat; conditions: for effect on mechanical allodynia in rats not treated with PF-3845: SR141716 10 mg/kg, SR144528 30 mg/kg, i.p.
# Outline: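 Male Sprague-Dawley rats (200–250 g) received 0.15 ml CFA into the left hind paw plantar surface. On day 5, mechanical paw withdrawal thresholds were taken with von Frey hairs by the Dixon up-down method. Test compound was then given orally (1–30 mg/kg) in 5% N,N-dimethylacetamide/95% (40% 2-hydroxypropyl-β-cyclodextrin in water), and thresholds were re-measured 4 hr post-dose. Naproxen (10 mg/kg p.o.) served as reference. n=8/group; ANOVA, unpaired t-tests.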
# [7] = tested on: FAAH activity and NAEs in brain, blood leukocytes/plasma, liver; assay: FAAH activity and NAE levels in tissues and blood of treated rats; type: in vivo, rat; conditions: 4 hr
# [8] = tested on: liver serine hydrolases (carboxylesterases); assay: Competitive ABPP with FP-rhodamine, liver of treated mice; type: in vivo; conditions: 10 mg/kg, i.p., 2 hr
compound,measurement,setting,value
C#CCCCCCCCCCNC(=O)Oc1cccc(-c2cccc(C(N)=O)c2)c1 [JP104],proteins labeled in brain (CC-ABPP),[1]; brain,selectively reacted with a single protein in mouse brain
same,proteins labeled in liver (CC-ABPP),[1]; liver,labeling a number of proteins that were found in both FAAH(+/+) and (-/-) mice
O=C(Nc1cccnc1)N1CCC(Cc2cccc(Oc3ccc(C(F)(F)F)cn3)c2)CC1 [PF-3845],levels of 2-AG in brain or liver,"[2]; 10 mg/kg, i.p., mice",did not show changes
same,"elevations in brain levels of AEA (and other NAEs PEA, OEA)","[2]; 10 mg/kg, i.p., mice, brain",> 10 fold
same,time NAE elevations maintained at maximal levels (up to),"[2]; 10 mg/kg, i.p., mice, brain",7 to 12 h
same,time of peak elevation in NAEs,"[2]; 10 mg/kg, i.p., mice, brain",~3 h
same,"AEA, PEA, OEA levels at 24 hrs post-treatment","[2]; 10 mg/kg, i.p., mice, brain, 24 hrs",significant elevations
same,"AEA, PEA and OEA levels in liver tissue","[2]; 10 mg/kg, i.p., mice, liver",significant elevations
same,endocannabinoid (AEA or 2-AG) levels in FAAH(-/-) mice,[2]; FAAH(-/-) mice,did not alter
same,duration of high AEA elevations,[2]; mice,at least 7 hrs
same,kinact/KI,FAAH [3],12600 M⁻¹ s⁻¹
same,kinact/KI,rFAAH,3900 ± 780 M⁻¹ s⁻¹
same,inhibition of other FP-reactive serine hydrolases in brain,"FAAH in the brain; 10 mg/kg, i.p., mice",none of the other FP-reactive serine hydrolases in this tissue were inhibited
same,inactivation of FAAH in the brain,"FAAH in the brain; 10 mg/kg, i.p., mice",rapid and complete inactivation of FAAH in the brain
same,inhibition at 10 mg/kg,"FAAH in the brain; mouse, ip, read-out: brain FAAH inhibited at 24 hr",> 75%
same,IC50,human FAAH-2,> 10 µM
same,kinact,FAAH [4],0.0033 ± 0.0002 s⁻¹
same,kinact/KI,FAAH [4],14300 M⁻¹ s⁻¹
same,improvement in potency,FAAH [4]; PF-3845 versus PF-750 (structure comparison),~20 fold
same,fold higher kinact/Ki value for FAAH,FAAH [4]; compared to PF-750 or URB597,10-20 fold
same,kinact/KI,[5],13300 M⁻¹ s⁻¹
same,efficacy in CFA model at 1 mg/kg,"[6]; 1 mg/kg p.o., 4 hr",efficacy was not observed
same,"inhibition of mechanical allodynia, time course 2-8 hrs","[6]; 10 mg/kg, p.o., 2-8 hrs post-administration",significant inhibition of mechanical allodynia at all time points tested
same,"minimum effective dose (MED), inhibition of mechanical allodynia","[6]; p.o., 1-30 mg/kg, rats, 4 hr post-dosing",3 mg/kg
same,inhibition of pain responses at 10 and 30 mg/kg,"[6]; p.o., 10 and 30 mg/kg, versus naproxen 10 mg/kg p.o.","equivalent, if not greater degree than the nonsteroidal anti-inflammatory drug naproxen"
same,blockade of FAAH activity at 1 mg/kg,[7]; 1 mg/kg p.o.,near-complete blockade of FAAH activity
same,elevations in AEA at 1 mg/kg,[7]; 1 mg/kg p.o.,close to maximal elevations in AEA
same,increase of OEA and PEA in brain,"[7]; p.o., brain",~10 fold
same,maximal elevation of AEA in brain and plasma,"[7]; p.o., brain and plasma",~10 fold
same,increase of OEA and PEA in plasma,"[7]; p.o., plasma",~3 fold
"Cc1c(C(=O)NN2CCCCC2)nn(-c2ccc(Cl)cc2Cl)c1-c1ccc(Cl)cc1 [SR141716, reference compound]",effect on mechanical allodynia in rats not treated with PF-3845,[6],neither the CB1 nor CB2 antagonist displayed significant effects
"NC(=O)c1cccc(-c2cccc(OC(=O)NC3CCCCC3)c2)c1 [URB597, cyclohexyl carbamic acid 3′-carbamoyl-biphenyl-3-yl ester, reference compound]",time by which AEA levels return to near-baseline,"[2]; 10 mg/kg, i.p., mice, brain",up to 7 hrs
same,inhibition of other FP-reactive serine hydrolases in brain,"FAAH in the brain; 10 mg/kg, i.p., mice",none of the other FP-reactive serine hydrolases in this tissue were inhibited
same,brain FAAH activity at 24 hr,"FAAH in the brain; 10 mg/kg, i.p., mice, 24 hr",nearly wild type levels of brain FAAH activity
same,inactivation of FAAH in the brain,"FAAH in the brain; 10 mg/kg, i.p., mice",rapid and complete inactivation of FAAH in the brain
same,blockade of FP-labeling of additional liver serine hydrolases,[8],blocked FP-labeling of several additional liver serine hydrolases
SR144528 [reference compound],effect on mechanical allodynia in rats not treated with PF-3845,[6],neither the CB1 nor CB2 antagonist displayed significant effects
